# Experimental data published in ChEMBL document CHEMBL2429857, “Synthesis and pharmacological evaluation of pyrazolopyrimidopyrimidine derivatives: anti-inflammatory agents with gastroprotective effect in rats” (2013).
# Tested on: Rattus norvegicus
# Assay: Antiinflammatory activity in ip dosed Wistar rat assessed as inhibition of carrageenan-induced paw edema administered 30 mins prior to carrageenan challenge measured after 1 to 5 hrs relative to vehicle-treated control
# Assay type: functional, organism-based
# Conditions: not given
# Procedure, shortened: (§1)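 Adult male Wistar rats (150–170 g), fasted overnight with water, n = 6 per group. Vehicle (Tween 80/absolute ethanol/0.9 % saline 1:1:18; 2.5 ml/kg) or drug given i.p. 30 min before 0.05 ml of 1 % carrageenan into the left hind paw. Paw volume to the tibiotarsal joint measured by plethysmometer at 0, 1, 3, 5 h. Oedema = VT − V0; % inhibition against vehicle controls. Mean ± SEM, Student's t test.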
row,SMILES,inhibition
1,CCOC(=O)c1c(CC)nc2c3c(C)nn(-c4ccccc4)c3ncn2c1=N,Dose-dependent effect
2,Cc1nc2c3c(C)nn(-c4ccccc4)c3ncn2c(=N)c1C#N,Dose-dependent effect
3,CCOC(=O)c1c(C)nc2c3c(C)nn(-c4ccccc4)c3ncn2c1=N,Dose-dependent effect
4,Cc1nn(-c2ccccc2)c2ncn3c(=N)c(C#N)cnc3c12,Dose-dependent effect

# Tested on: Rattus norvegicus
# Assay: Antiinflammatory activity in Wistar rat assessed as inhibition of carrageenan-induced paw edema at 100 mg/kg, ip administered 30 mins prior to carrageenan challenge measured after 5 hrs relative to vehicle-treated control
# Assay type: functional
# Conditions: route intraperitoneal
# Procedure, shortened: as §1
row,SMILES,inhibition in vivo at 100 mg/kg [%]
1,CCOC(=O)c1c(CC)nc2c3c(C)nn(-c4ccccc4)c3ncn2c1=N,40.2
2,Cc1nc2c3c(C)nn(-c4ccccc4)c3ncn2c(=N)c1C#N,62.8
3,CCOC(=O)c1c(C)nc2c3c(C)nn(-c4ccccc4)c3ncn2c1=N,68.8
4,Cc1nn(-c2ccccc2)c2ncn3c(=N)c(C#N)cnc3c12,58.1

# Tested on: Rattus norvegicus
# Assay: Antiinflammatory activity in Wistar rat assessed as inhibition of carrageenan-induced paw edema at 100 mg/kg, ip administered 30 mins prior to carrageenan challenge measured after 3 hrs relative to vehicle-treated control
# Assay type: functional
# Conditions: route intraperitoneal
# Procedure, shortened: as §1
row,SMILES,inhibition in vivo at 100 mg/kg [%]
1,CCOC(=O)c1c(CC)nc2c3c(C)nn(-c4ccccc4)c3ncn2c1=N,42.9
2,Cc1nc2c3c(C)nn(-c4ccccc4)c3ncn2c(=N)c1C#N,71.4
3,CCOC(=O)c1c(C)nc2c3c(C)nn(-c4ccccc4)c3ncn2c1=N,82.8
4,Cc1nn(-c2ccccc2)c2ncn3c(=N)c(C#N)cnc3c12,56.8

# Tested on: Rattus norvegicus
# Assay: Gastroprotective activity in Wistar rat assessed as inhibition of HCl/ethanol-induced gastric ulcer at 100 mg/kg, ip administered 30 mins prior to HCl/ethanol challenge measured after 1 hr relative to vehicle-treated control
# Assay type: functional
# Conditions: Stomach, route intraperitoneal
# Procedure, shortened: (§2)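 Male Wistar rats (150–170 g), fasted 24 h, six per group. Vehicle (Tween 80/ethanol/saline 1/1/18) or treatment given i.p.; 30 min later, oral 150 mM HCl/EtOH (40:60, v/v), 1 ml/100 g. Killed 1 h afterwards. Stomachs opened along the greater curvature and stretched out. Summed lesion length (mm) taken as lesion index; % inhibition against vehicle controls. Mean ± SEM, Student's t test.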
row,SMILES,inhibition in vivo at 100 mg/kg [%]
1,CN/C(=N\CCSCc1nc[nH]c1C)NC#N [CIMETIDINE],74
2,CCOC(=O)c1c(CC)nc2c3c(C)nn(-c4ccccc4)c3ncn2c1=N,52.2
3,CCOC(=O)c1c(C)nc2c3c(C)nn(-c4ccccc4)c3ncn2c1=N,91.4
4,Cc1nn(-c2ccccc2)c2ncn3c(=N)c(C#N)cnc3c12,64.7

# Tested on: Rattus norvegicus
# Assay: Antiinflammatory activity in Wistar rat assessed as inhibition of carrageenan-induced paw edema at 50 mg/kg, ip administered 30 mins prior to carrageenan challenge measured after 1 hr relative to vehicle-treated control
# Assay type: functional
# Conditions: route intraperitoneal
# Procedure, shortened: as §1
row,SMILES,inhibition in vivo at 50 mg/kg [%]
1,CCOC(=O)c1c(CC)nc2c3c(C)nn(-c4ccccc4)c3ncn2c1=N,32
2,Cc1nc2c3c(C)nn(-c4ccccc4)c3ncn2c(=N)c1C#N,59.2
3,CCOC(=O)c1c(C)nc2c3c(C)nn(-c4ccccc4)c3ncn2c1=N,62.3
4,Cc1nn(-c2ccccc2)c2ncn3c(=N)c(C#N)cnc3c12,42.6

# Tested on: Rattus norvegicus
# Assay: Antiinflammatory activity in Wistar rat assessed as inhibition of carrageenan-induced paw edema at 50 mg/kg, ip administered 30 mins prior to carrageenan challenge measured after 5 hrs relative to vehicle-treated control
# Assay type: functional
# Conditions: route intraperitoneal
# Procedure, shortened: as §1
row,SMILES,inhibition in vivo at 50 mg/kg [%]
1,CCOC(=O)c1c(CC)nc2c3c(C)nn(-c4ccccc4)c3ncn2c1=N,25.1
2,Cc1nc2c3c(C)nn(-c4ccccc4)c3ncn2c(=N)c1C#N,58
3,CCOC(=O)c1c(C)nc2c3c(C)nn(-c4ccccc4)c3ncn2c1=N,59.4
4,Cc1nn(-c2ccccc2)c2ncn3c(=N)c(C#N)cnc3c12,39.8

# Tested on: Rattus norvegicus
# Assay: Antiinflammatory activity in Wistar rat assessed as inhibition of carrageenan-induced paw edema at 100 mg/kg, ip administered 30 mins prior to carrageenan challenge measured after 1 hr relative to vehicle-treated control
# Assay type: functional
# Conditions: route intraperitoneal
# Procedure, shortened: as §1
row,SMILES,inhibition in vivo at 100 mg/kg [%]
1,CCOC(=O)c1c(CC)nc2c3c(C)nn(-c4ccccc4)c3ncn2c1=N,65.7
2,Cc1nc2c3c(C)nn(-c4ccccc4)c3ncn2c(=N)c1C#N,92.2
3,CCOC(=O)c1c(C)nc2c3c(C)nn(-c4ccccc4)c3ncn2c1=N,94.2
4,Cc1nn(-c2ccccc2)c2ncn3c(=N)c(C#N)cnc3c12,80.4

# Tested on: Rattus norvegicus
# Assay: Antiinflammatory activity in Wistar rat assessed as inhibition of carrageenan-induced paw edema at 50 mg/kg, ip administered 30 mins prior to carrageenan challenge measured after 3 hrs relative to vehicle-treated control
# Assay type: functional
# Conditions: route intraperitoneal
# Procedure, shortened: as §1
row,SMILES,inhibition in vivo at 50 mg/kg [%]
1,CCOC(=O)c1c(CC)nc2c3c(C)nn(-c4ccccc4)c3ncn2c1=N,28.8
2,Cc1nc2c3c(C)nn(-c4ccccc4)c3ncn2c(=N)c1C#N,59
3,CCOC(=O)c1c(C)nc2c3c(C)nn(-c4ccccc4)c3ncn2c1=N,60
4,Cc1nn(-c2ccccc2)c2ncn3c(=N)c(C#N)cnc3c12,40.6

# Tested on: Rattus norvegicus
# Assay: Gastroprotective activity in Wistar rat assessed as inhibition of HCl/ethanol-induced gastric ulcer at 50 mg/kg, ip administered 30 mins prior to HCl/ethanol challenge measured after 1 hr relative to vehicle-treated control
# Assay type: functional
# Conditions: Stomach, route intraperitoneal
# Procedure, shortened: as §2
row,SMILES,inhibition in vivo at 50 mg/kg [%]
1,CCOC(=O)c1c(CC)nc2c3c(C)nn(-c4ccccc4)c3ncn2c1=N,40.2
2,Cc1nc2c3c(C)nn(-c4ccccc4)c3ncn2c(=N)c1C#N,68.4
3,CCOC(=O)c1c(C)nc2c3c(C)nn(-c4ccccc4)c3ncn2c1=N,72.5
4,Cc1nn(-c2ccccc2)c2ncn3c(=N)c(C#N)cnc3c12,48.6
